Reference: paper PMC4969713 (Journal of Alzheimer's Disease, 2016)
Where a name gives a salt, the structure may show the parent alone.

Experiments:
P-glycoprotein = P-glycoprotein (Homo sapiens, UniProt P08183); assay: Pgp-Glo ATPase assay; assay type: biochemical
Procedure, shortened: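 P-glycoprotein ATPase activity was measured with the Pgp-Glo assay system per the manufacturer's protocol. Orthovanadate-sensitive activity was determined in the presence of test compound.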

Dopaminergic receptors = assay: Radioligand competition, dopaminergic receptors; assay type: binding; settings: compared to the 5-HT7 receptor
CYP2C9 = CYP2C9 (Homo sapiens, UniProt P11712); assay: Metabolism by recombinant CYP2C9; assay type: in vitro ADME
male BALB/c mice = assay: Elevated Platform test; assay type: in vivo; settings: IP; Lorazepam 0.05 mg/kg, AVN-101 0.2 mg/kg; initial 2 min
[1] = test system: Salmonella typhimurium strains: TA98, TA1535, and TA1537; assay: Ames MPF test; assay type: cell-based; settings: AVN-101 highest concentration 50μM
Procedure, shortened: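 Run per kit manual in the Ames MPF fluctuation format with histidine-dependent strains TA98, TA1535 and TA1537. Test compound reached a highest concentration of 50 μM. Strain-specific positive controls: 4-nitro-o-phenylenediamine 15 μg/mL (TA98), sodium azide 2 μg/mL (TA1535), 9-aminoacridine 50 μg/mL (TA1537). Reverse mutation rate recorded.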

Chain of P-glycoprotein (P08183 whole entry): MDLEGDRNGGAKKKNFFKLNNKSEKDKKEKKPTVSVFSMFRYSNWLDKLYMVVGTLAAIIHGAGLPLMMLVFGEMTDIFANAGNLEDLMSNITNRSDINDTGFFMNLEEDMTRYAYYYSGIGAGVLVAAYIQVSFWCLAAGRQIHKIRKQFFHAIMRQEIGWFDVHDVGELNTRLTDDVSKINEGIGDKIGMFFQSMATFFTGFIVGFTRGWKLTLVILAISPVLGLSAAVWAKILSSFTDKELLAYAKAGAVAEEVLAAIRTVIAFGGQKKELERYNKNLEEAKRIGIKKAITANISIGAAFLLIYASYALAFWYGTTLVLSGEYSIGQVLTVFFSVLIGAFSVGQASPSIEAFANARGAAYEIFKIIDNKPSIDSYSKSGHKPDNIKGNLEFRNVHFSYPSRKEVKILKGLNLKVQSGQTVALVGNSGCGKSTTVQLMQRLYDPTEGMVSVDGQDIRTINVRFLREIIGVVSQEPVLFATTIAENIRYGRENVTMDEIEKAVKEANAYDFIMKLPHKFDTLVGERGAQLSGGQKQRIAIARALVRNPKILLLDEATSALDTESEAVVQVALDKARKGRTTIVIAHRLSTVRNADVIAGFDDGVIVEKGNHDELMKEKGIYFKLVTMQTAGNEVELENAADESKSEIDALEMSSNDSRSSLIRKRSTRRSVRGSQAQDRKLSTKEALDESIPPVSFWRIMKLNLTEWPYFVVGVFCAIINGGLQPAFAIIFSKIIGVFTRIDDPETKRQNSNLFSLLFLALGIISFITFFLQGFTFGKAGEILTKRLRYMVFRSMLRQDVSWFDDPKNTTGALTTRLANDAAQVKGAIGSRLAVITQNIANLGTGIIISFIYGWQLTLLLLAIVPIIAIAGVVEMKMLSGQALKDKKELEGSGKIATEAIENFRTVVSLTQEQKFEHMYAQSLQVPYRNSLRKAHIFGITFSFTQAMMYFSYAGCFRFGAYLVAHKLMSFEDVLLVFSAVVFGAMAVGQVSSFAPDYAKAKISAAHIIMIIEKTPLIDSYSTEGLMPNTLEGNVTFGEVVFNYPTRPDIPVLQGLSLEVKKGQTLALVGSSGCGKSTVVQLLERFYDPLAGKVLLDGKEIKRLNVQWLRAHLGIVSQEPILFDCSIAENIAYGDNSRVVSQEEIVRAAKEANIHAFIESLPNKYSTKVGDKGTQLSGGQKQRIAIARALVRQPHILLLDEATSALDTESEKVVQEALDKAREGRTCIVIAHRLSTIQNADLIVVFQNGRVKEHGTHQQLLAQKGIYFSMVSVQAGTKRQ
Chain of CYP2C9 (P11712 whole entry): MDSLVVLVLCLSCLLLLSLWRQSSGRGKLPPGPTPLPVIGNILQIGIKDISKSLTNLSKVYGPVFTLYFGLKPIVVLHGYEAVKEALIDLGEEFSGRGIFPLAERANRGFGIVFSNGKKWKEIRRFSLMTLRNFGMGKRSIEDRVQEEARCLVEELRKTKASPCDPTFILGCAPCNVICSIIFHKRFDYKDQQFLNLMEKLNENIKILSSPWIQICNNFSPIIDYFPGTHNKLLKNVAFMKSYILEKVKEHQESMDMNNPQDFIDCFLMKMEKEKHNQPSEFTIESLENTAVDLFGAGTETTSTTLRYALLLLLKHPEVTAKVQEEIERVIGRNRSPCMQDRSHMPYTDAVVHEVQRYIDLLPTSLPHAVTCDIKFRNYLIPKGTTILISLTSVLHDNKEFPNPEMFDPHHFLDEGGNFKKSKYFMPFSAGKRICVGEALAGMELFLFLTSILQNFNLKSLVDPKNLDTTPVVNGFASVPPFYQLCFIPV

Cc1ccc2c(c1)c1c(n2CCc2ccccc2)CCN(C)C1 [AVN-101, 2,8-dimethyl-5-penethyl-2,3,4,5-tetra-hydro-1h-pyrido[[4,3-B]]indole hydrochloride]
EC50 (P-glycoprotein): ~50 µM | effect on Pgp ATP-ase activity (P-glycoprotein; orthovanadate-sensitive ATPase): strong activation | affinity (Dopaminergic receptors): very low affinity | remaining at 0.5 h, 2 µM (CYP2C9): 110% | duration of freezing behavior (male BALB/c mice): significantly reduced duration of the freezing behavior | mutagenicity (reverse mutation rate) [1]: produced no mutagenesis
